The list is not random: actives were taken first. Their share in the collection is about 2.1%.
CAL PDZ FP-1: untagged CAL PDZ binding inhibitors, primary screen, biochemical, fluorescence polarization, HTS | Golgi-associated PDZ and coiled-coil motif-containing protein (Homo sapiens), Q9HD26 | purified CAL PDZ, TMR-peptide fluorescence polarization, 1 h | inhibition, % at 24.9 µM | 300,000 tested, 0.92% active | AID 602252, 2012;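 active = mean inhibition of at least 30% with at least half of replicates also reaching 30%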;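 also: 0% = DMSO neutral control and 100% = excess unlabeled competitor peptide PRC23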
SR-BI HDL uptake: inhibitors of SR-BI mediated HDL lipid uptake, primary screen, ldlA[mSR-BI] cells, fluorescence, single point | Scavenger receptor class B member 1 (Mus musculus), Q61009 | ldlA[mSR-BI] CHO cells, DiI-HDL uptake fluorescence, 3 h | inhibition, % at 12.5 µM | 320,000 tested, 0.96% active | AID 488896, 2010;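 active = mean replicate inhibition of at least 70% and a set share of replicates each scoring 70 or more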;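 also: 0% = median of neutral control wells and 100% = median of positive control wells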
Target sequence (Q61009 whole entry, looked up): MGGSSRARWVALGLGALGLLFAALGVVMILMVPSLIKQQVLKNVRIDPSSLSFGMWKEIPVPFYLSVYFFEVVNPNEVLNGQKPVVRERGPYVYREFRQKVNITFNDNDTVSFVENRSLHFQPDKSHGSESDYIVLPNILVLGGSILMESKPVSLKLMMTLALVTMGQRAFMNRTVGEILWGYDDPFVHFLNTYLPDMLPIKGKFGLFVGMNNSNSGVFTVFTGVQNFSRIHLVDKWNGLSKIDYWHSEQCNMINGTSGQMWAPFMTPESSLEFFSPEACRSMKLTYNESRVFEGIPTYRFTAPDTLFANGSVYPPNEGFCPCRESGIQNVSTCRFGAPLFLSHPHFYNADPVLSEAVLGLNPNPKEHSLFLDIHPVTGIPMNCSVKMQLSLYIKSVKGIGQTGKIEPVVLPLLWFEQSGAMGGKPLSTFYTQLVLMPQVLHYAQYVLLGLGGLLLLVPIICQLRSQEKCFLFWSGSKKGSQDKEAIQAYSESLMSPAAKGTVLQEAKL
SR-BI uptake up: activators of SR-BI mediated DiI-HDL uptake, primary screen, ldlA[mSR-BI] CHO cells, DiI fluorescence; activation, % at 12.5 µM; AID 504775, 2011; 3 h; 100 = double the neutral-control signal; 320,000 tested, 0.096% active;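 active = mean replicate activation of at least 60% and every replicate at or above 60%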;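 also: 0% = median plate neutral-control signal and 100% = twice that signal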
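Material: SR-BI-overexpressing, LDLR-lacking CHO cells; schedule: compound exposure 3 h, 37 °C; reagent: DiI-labelled HDL at 10 µg/mL final; technique: bottom-read fluorescence, 550/595 nm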
CAL PDZ FP-2: CAL PDZ peptide-binding inhibitors, primary screen, biochemical, fluorescence polarization, Cer-tagged CAL PDZ, HTS; inhibition, % at 20 µM; AID 504414, 2011; Golgi-associated PDZ and coiled-coil motif-containing protein (Homo sapiens), Q9HD26; 330,000 tested, 0.02% active; purified CAL PDZ, TMR-peptide fluorescence polarization, 1 h;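 active = highest replicate inhibition of at least 40%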;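 also: plate controls were DMSO neutral control wells for no effect and unlabeled competitor peptide control wells for full effect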
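Read-out basis: mP drop reported as inhibition | Assay system: Tagged CAL PDZ protein CerCALP, purified | Benchmarks: Unlabelled peptide for full inhibition, DMSO wells as neutral | Schedule: 1 h incubation at room temperature before polarization reading | Buffer or medium: Sodium phosphate/NaCl buffer pH 7.4 with TCEP, IgG, Thesit | Doses: Single point, 20 µM | Measured by: Fluorescence polarization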
ARNT-TACC3 inh: disruptors of ARNT/TACC3 protein interaction, primary screen, biochemical, AlphaScreen, single concentration; inhibition, % at 9.99 µM; 390,000 tested, 0.66% active; Transforming acidic coiled-coil-containing protein 3 (Homo sapiens), Q9Y6A5; AID 623870, 2012; AlphaScreen His-ARNT PAS-B/GST-TACC3 binding, luminescence; TACC3 fragment carries E629A point mutation;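 active = mean inhibition of replicates at least 50% and at least half of replicates each reaching 50%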;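 also: 0% = complete ARNT plus TACC3 wells and 100% = ARNT alone without TACC3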
miR-122 sensor: miR-122 Renilla sensor signal increase in Huh7, primary screen, miR-122 inhibitor project, cell-based, single point, plate reader. activation (reporter increase), % at 12.5 µM. 340,000 tested, 0.3% active. AID 602342, 2012. Huh7 miR-122 Renilla luciferase sensor, 48 h; neutral wells = 0, positive control = 100;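 active = mean replicate activation score at least 90 and every replicate individually at or above 90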;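 also: higher luciferase means less miR-122 activity so hits act as miR-122 inhibitors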
AlphaScreen ctr: AlphaScreen signal interference compounds, dose response, artefact control for ARNT-TACC3 interaction inhibitor project, biochemical, luminescence, cherry-pick; AC50, µM (top dose mostly 68 µM), inactives show at the top dose activity change, negative = signal decrease; His-ARNT PASB-GST AlphaScreen artifact counter-screen; shares compounds with ARNT-TACC3 inh; 1,200 tested, 50% active;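 active = every separate test run was called active for a drop in luminescence, with AC50 within twice the top valid dose, actives reach about 71 µM in these data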
Starred values were filed as active, the others as inactive; ? = inconclusive; nt = no result given; [ ] = another dose, or the depositor's remark.

SMILES	CAL PDZ FP-1	SR-BI HDL uptake	SR-BI uptake up	CAL PDZ FP-2	ARNT-TACC3 inh	miR-122 sensor	AlphaScreen ctr
Cc1ccc(NC(=O)c2cc3c(s2)CCCC3)cc1	-2.2	67.6	-67.6	-3.2	-1.3	-2.5	nt
CCCn1nnc2ccccc2c1=O	-1.1	4.0	-4.0	0.8	13.9	0.3	nt
CCCNC(=O)C[C@H]1CC[C@@H]2[C@H](COC[C@@H](O)CN2C(=O)C2CCOCC2)O1	nt	nt	nt	nt	8.2	-1.1[16.7 µM]	nt
Cc1[nH]c(-c2ccccn2)nc(=S)c1Cl	-4.6	-3.4	3.4	0.6	41.7	-5.8	nt
Cc1ccc2nc(-c3ccccn3)c(NC3CCCC3)n2c1	5.3	29.8	-29.8	0.4	60.8*	-3.9	32.2µM*
COc1ccc(-c2[nH]ncc2/C=N\NC(=O)c2cccs2)cc1OC	-9.7	10.5	-10.5	-5.0	51.2*	6.5	-21.5%
Cc1ccc(C(=O)NC(=C(Cl)Cl)S(=O)(=O)c2ccccc2)cc1	-1.0	-6.6	6.6	-2.3	nt	nt	nt
COc1ccc(/C=N/Nc2nncn2N)cc1Br	-2.0	-20.7	20.7	1.8	54.8*	-2.6	-18.6%
Cc1cc(NC(=O)c2sc(Nc3cccc(C(F)(F)F)c3)nc2N)no1	-1.0	55.6	-55.6	1.5	3.7	4.8	nt
CN1C[C@@H]2[C@H](c3ccccc31)[C@H](CO)N2Cc1ccccc1F	nt	nt	nt	nt	-17.5	4.9[16.7 µM]	nt
Cc1c(CCC(=O)O)c(=O)oc2c(C)c3occ(-c4ccc(Cl)cc4)c3cc12	-18.1	2.4	-2.4	-11.0	56.2*	nt	61.9µM*
O=S(=O)(/N=C(/Nc1ccc(Cl)c(S(=O)(=O)Nc2ccccc2Cl)c1)c1ccc(F)cc1)c1ccccc1	-5.8	-14.2	14.2	-2.0	9.6	?	nt
Cn1ccnc1-c1nc2ccccc2[nH]c1=O	-3.1	-12.3	12.3	-2.4	71.4*	-8.5	-11.5%
COc1cccc(-c2cnc(C(O)c3ccccc3)[nH]2)c1 (stereo not drawn)	nt	nt	nt	nt	nt	-0.3	nt
Cc1ccc(S(=O)(=O)Cn2nnnc2C(c2ccccc2)N2CCN(c3ccccc3)CC2)cc1 (stereo not drawn)	-1.5	-17.2	17.2	-1.0	58.4*	-3.0	-32.9%
O=C(COC(=O)c1ccc([N+](=O)[O-])s1)NCCc1ccccc1	nt	9.9	-9.9	-0.7	50.4*	5.3	-19.0%
COc1ccc(CCNC(=O)CSc2nnc(Cc3csc(N)n3)n2C)cc1OC	-0.6	-27.4	27.4	0.3	28.2*	-2.9	-9.9%
CCC(=O)NC(c1ccc(C)cc1)c1ccc2cccnc2c1O (stereo not drawn)	-3.9	20.0	-20.0	-0.9	35.2*	-6.2	28.1µM*
N/C(=N\NS(=O)(=O)c1ccccc1Cl)c1ccccn1	-2.2	-10.9	10.9	-1.0	55.3*	nt	-9.0%
C[C@H]1CN([C@@H](C)CO)C(=O)c2cc(NS(=O)(=O)c3cccs3)ccc2O[C@H]1CN(C)CC1CCCCC1	nt	nt	nt	nt	11.8	-3.2[16.7 µM]	nt
Cn1c(CCNC(=O)c2ccc(Cl)c(Cl)c2)nnc1SCc1ccc(Cl)c(Cl)c1	-4.6	37.4	-37.4	nt	60.5*	0.3	-1.9%
c1ccc(CN2CCN(CCCNc3ccc4nnc(-c5ccccc5)n4n3)CC2)cc1	nt	nt	nt	-17.3	56.7*	-12.3	70.9µM*

Source: PubChem BioAssay (Broad Institute)
